The sample as a whole holds a higher share of hits than the screen did.
Fibroblast inh = blocks proliferation of human lung fibroblasts; LL 47 human lung fibroblast viability, ATP luminescence; hits give low values; AID 719; viability, % at 10 µM; 85,000 tested, 1.1% active;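 active = viability at or below 50% in the single dose screen; inactive = viability above 50%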;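 also: compound exposure lasted 72 h before the ATP readout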
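Test system: LL 47 human lung fibroblasts; Quantity: 1,150 cells/well; Buffer or medium: IMEM plus 15% FBS; Dosing: tenfold compound dosing solution, DMSO at 0.1%; Timing: overnight cell rest, 72 h compound treatment at 37 °C; Detection: ATP-based CellTiter-Glo luminescent readout; Read-out basis: viability percentage against median untreated-cell control; Controls: cell-only wells, no compound.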
HCT116 PTEN-null = growth suppressors of cells with PTEN tumor suppressor deletion; HCT116 PTEN-null viability, CellTiter-Glo, 60 h; hits give low values; viability, % at 10 µM; 140,000 tested, 1.2% active;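 active = viability at or below a set limit, 4 SD under the median of all tested compounds, cut at about 3.7% in these data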;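 also: PTEN knockout HCT116 line with beta catenin targeted HCT116 as companion control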
H69AR growth 86K = growth inhibitors of human H69AR lung tumor cells. 85,000 tested, 6% active. AID 598. H69AR lung tumor viability, ATP luminescence, 72 h; hits give low values. viability, % at 10 µM;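 active = viability at or below 40%; inactive = viability above 40%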;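 also: multidrug resistant small cell line overexpressing MRP-1 efflux transporter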
HCT116 bCat-KO = beta-catenin-lacking colon tumor cell growth suppression | viability, % at 10 µM | HCT116 beta-catenin knockout viability, CellTiter-Glo, 60 h; hits give low values | 140,000 tested, 1.5% active | AID 818;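 active = viability at or under a set limit, the compound median less 4 SD, cut at about 6% in these data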
HUVEC prolif 384 = human endothelial cell proliferation inhibition. AID 648. HUVEC proliferation, CellTiter-Glo luminescence, 72 h; hits give low values. 86,000 tested, 1.1% active. viability, % at 10 µM (by protocol);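 active = viability at or below 30%; inactive = viability above 30%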
Hits are given with their value; – = inactive; · = no result shown.

SMILES | Fibroblast inh | HCT116 PTEN-null | H69AR growth 86K | HCT116 bCat-KO | HUVEC prolif 384
CCc1nnc(NC(=O)CCC(=O)N2CCN(C3c4ccccc4-c4ccccc43)CC2)s1 | · | – | · | – | ·
Cc1cc(C)c2cc3c(N)c(C(=O)N4CCc5ccccc5C4)sc3nc2c1 | · | – | · | – | ·
COc1ccccc1NC(=O)COc1ccc(/C=N/NC(=O)CSCc2ccc(Cl)cc2)cc1 | · | 2.2 | · | 3.2 | ·
COc1ccccc1NS(=O)(=O)c1ccc(C)c(C(=O)NCC2CCCO2)c1 (stereo not given) | – | – | – | – | –
CCCc1cc(C(=O)Nc2c(C)n(C)n(-c3ccccc3)c2=O)no1 | – | – | – | – | –
c1ccc(-c2noc(-c3ccc4ccccc4c3)n2)nc1 | – | – | – | – | –
Brc1ccc(OCc2nc(-c3ccccn3)n[nH]2)cc1 | – | – | – | – | –
CN(C)c1ncnc2c1ncn2C1OC(CO)C(O)C1O (stereo not given) | 40.7 | – | 6.8 | 5.2 | 14.6
COC(=O)/C(=C/Nc1cccc2ccccc12)[N+](=O)[O-] | – | – | 26.9 | – | –
COC(=O)c1ccc(CN(c2ccc(C)cc2)S(=O)(=O)c2ccc3c(c2)OCCO3)o1 | – | – | – | – | –
CCCCSc1nc(C)cc(SCC(=O)N/N=C/c2cccc(OC)c2O)n1 | · | – | · | 5.3 | ·
O=C(NNC(=O)c1cc(-c2ccccc2)nn1-c1ccccc1)c1ccccc1 | · | – | · | – | ·
CCCN1C(=O)/C(=C2\SC(N3CCCCC3)=NC2=O)c2ccccc21 | · | – | 19 | – | –
CN1C(=O)/C(=C2\SC(N3CCCCCC3)=NC2=O)c2ccccc21 | – | · | – | – | –
CC(C)N(C(=O)CSc1nnc(CNc2ccc(F)cc2)o1)C(C)C | – | – | – | – | –
Nc1ccc2c(c1)C(=O)C(=O)c1ccccc1-2 | 2.1 | 1.1 | 0.2 | 1.0 | 3.1
CCOC(=O)N1CCN(C(=O)CCc2ccc(S(=O)(=O)NCCc3ccccc3)cc2)CC1 | – | – | – | – | –
CCc1ccc(NC(=O)c2c(Cl)nc(C)c(Cl)c2C)cc1 | · | – | · | – | ·
Cc1cccc(C)c1NS(=O)(=O)c1ccc(NC(=O)c2ccc(Cl)c([N+](=O)[O-])c2)cc1 | · | 3.3 | · | 1.9 | ·
COc1ccccc1NC(=O)COc1ccc(/C=N/NC(=O)CSCc2cc(C)cc(C)c2)cc1 | · | – | · | – | ·
Cc1c(C=O)c(C=O)c(C)n1Cc1ccccc1 | 48 | – | 38 | – | –
O=C(CN(C1CC1)S(=O)(=O)c1ccc(S(=O)(=O)N2CCCCCC2)cc1)Nc1ccccc1 | – | – | 37 | – | –
O=C(/C=C/c1cn(CC(O)CN2CCCCCC2)c2ccccc12)c1cccs1 (stereo not given) | · | 1.9 | · | 1.2 | ·
CCOC(=O)c1cccc(NC(=O)Cn2c(CC(=O)NC)nc3ccccc32)c1 | – | – | – | – | –
COc1ccc(NC(=O)CSc2nc3ccccc3c(=O)n2CCC(=O)N2CCCCC2)cc1 | – | – | 40 | – | –
SMILES | Fibroblast inh | HCT116 PTEN-null | H69AR growth 86K | HCT116 bCat-KO | HUVEC prolif 384
Cc1cc(C)c2oc(-c3ccc(Cl)c(NC(=O)c4ccc(C#N)cc4F)c3)nc2c1 | 20.3 | – | 21.6 | – | –
CCOC(=O)C(C)Oc1cccc2c(=O)n(CC(=O)NCc3ccc4c(c3)OCO4)ccc12 (stereo not given) | – | – | 30.5 | – | –
Cn1cc(Cl)c(C(=O)OCC(=O)Nc2nc(-c3ccc(Br)cc3)cs2)n1 | – | – | – | – | –
Cc1cc2c(=O)n(NC(N)=O)c(C)nc2s1 | – | – | – | – | –
O=C(NCc1ccco1)c1cc2n(n1)C(C(F)(F)F)CC(c1ccc(Cl)c(Cl)c1)N2 (stereo not given) | – | – | 31.2 | – | –
COC(=O)/C=c1/s/c(=C(/C#N)C(=O)N2CCCCC2)n(-c2ccccc2)c1=O | – | – | 36 | – | –
O=C(NCC1CCCO1)NC1(C(F)(F)F)Oc2ccccc2O1 (stereo not given) | – | – | 21 | – | –
COc1ccc(C2(O)CC3CCC(C2)N3c2nc(C)cc(C)c2C#N)cc1 (stereo not given) | – | – | 31 | – | –
Cc1ccc(NC(=O)C(C)c2ccc(-c3ccccc3)c(F)c2)c(C)c1 (stereo not given) | · | – | · | – | ·
CCSc1nc(N)c(C#N)c(-c2ccco2)c1C#N | – | – | 31.8 | – | –
COc1ccc(C(C(=O)Nc2ccc(F)cc2)N(C(=O)Cn2nnc3ccccc32)C2CC2)cc1 (stereo not given) | · | – | · | – | ·
O=C(NC1(C(F)(F)F)Oc2ccccc2O1)N1CCCC1 | – | – | 28 | – | –
COc1ccc2cc3cc(C(=O)NCCN4CCN(c5ccccc5F)CC4)oc3nc2c1 | – | – | – | – | –
Nc1nonc1-c1nc2ccccc2n1CC(=O)NC1CCCC1 | – | – | – | – | –
Cc1ccc2nc(NC3=NCN(Cc4ccc5c(c4)OCO5)CN3)nc(C)c2c1 | 41.9 | · | 27.9 | · | –
COC(=O)Nc1ccc(S(=O)(=O)N2CCCc3ccccc32)cc1 | – | – | 17.7 | – | –
Cc1ccccc1-n1c(SCC(=O)c2cc(C)n(C)c2C)nnc1-c1cccnc1 | – | – | 39 | – | –
O=C(NS(=O)(=O)c1ccc2c(c1)OCCO2)c1ccccc1 | – | – | – | – | –
CCc1nnc(NC(=O)CSc2nc(C)c3c(c2C#N)CCCC3)s1 | – | – | 24 | – | –
CCn1c2ccccc2c2cc(/C=N/n3cn[nH]c3=S)ccc21 | – | – | 15 | – | –
Cc1ccc2[nH]c3c(c2c1)CCc1cn[nH]c1-3 | – | – | 38.9 | – | –
CCCC1(CCC)NC(=O)N(CC(=O)Nc2ccccc2OC)C1=O | 15 | – | – | – | –
CC1=C(CC(=O)c2ccccc2)C(=O)c2ccccc2C1=O | · | 2.0 | · | 2.2 | ·
O=C(CNC(=O)c1ccc(-c2ccccc2)cc1)OCc1c(Cl)cccc1Cl | · | – | · | – | ·
CC(C)n1c(SCC(=O)N2c3ccccc3CCc3ccccc32)nc2c1c(=O)n(C)c(=O)n2C | – | · | 20 | · | –
SMILES | Fibroblast inh | HCT116 PTEN-null | H69AR growth 86K | HCT116 bCat-KO | HUVEC prolif 384
COc1ccc(C(C(=O)OC(C)CN(C)C)c2ccccc2)cc1 (stereo not given) | · | – | · | – | ·
c1ccc(CCc2ccccc2-c2nc(-c3ccccn3)no2)cc1 | – | – | 34 | – | –
CCN(CC)S(=O)(=O)c1cccc(-c2nnc(SCC(=O)c3cc(C)n(C4CC4)c3C)o2)c1 | – | · | – | · | –
COCCNC(=O)c1ccc2c(c1)NC(=O)CS2 | – | – | – | – | –
Cc1oc2c(c1C(=O)c1ccccc1)C(=O)C(=O)c1ccccc1-2 | 2.1 | 1.5 | 1.4 | 1.2 | 3.1
Cc1ccc(C(=O)NNC(=O)c2cccnc2SCc2cccc([N+](=O)[O-])c2)cc1 | · | – | · | – | ·
O=C(Nc1nc(-c2cccs2)cs1)c1ccc(Cl)s1 | – | – | 3.6 | – | –
COc1cc(-c2ncc3ccccn23)cc(OC)c1OC | · | – | · | – | ·
